≈ marks a conversion by molar mass, not a printed value.
Key:
[1] = system: Escherichia coli; assay: Antibacterial activity against Escherichia coli after 24 hrs by microdilution method; format: functional
[2] = system: Enterococcus faecalis; assay: Antibacterial activity against vancomycin-resistant Enterococcus faecalis after 24 hrs by microdilution method; format: functional
[3] = system: Staphylococcus aureus; assay: Antibacterial activity against methicillin-resistant Staphylococcus aureus after 24 hrs by microdilution method; format: functional
[4] = system: Enterococcus faecium; assay: Antibacterial activity against vancomycin-resistant Enterococcus faecium after 24 hrs by microdilution method; format: functional
[5] = system: Streptococcus pneumoniae; assay: Antibacterial activity against Penicillin-resistant Streptococcus pneumoniae after 24 hrs by microdilution method; format: functional
[6] = system: Pseudomonas aeruginosa; assay: Antibacterial activity against Pseudomonas aeruginosa after 24 hrs by microdilution method; format: functional
[7] = Apparent oral bioavailability in mouse plasma by LC-MS/MS analysis; format: ADME, organism-based
Method in brief: (§1)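 Mice, n = 3–5 per group, given the compound intravenously and orally. Plasma pharmacokinetic parameters were derived: total plasma clearance, steady-state volume of distribution, apparent terminal elimination half-life, Tmax after oral dosing, and absolute oral bioavailability (%F).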

[8] = target: T1, Peptide deformylase (Staphylococcus aureus, UniProt P68826); assay: Inhibition of Staphylococcus aureus PDF using formyl-methionine-alanine-serine as substrate assessed as increase in NADH levels by microtiter ELISA
T1 sequence (P68826 whole entry): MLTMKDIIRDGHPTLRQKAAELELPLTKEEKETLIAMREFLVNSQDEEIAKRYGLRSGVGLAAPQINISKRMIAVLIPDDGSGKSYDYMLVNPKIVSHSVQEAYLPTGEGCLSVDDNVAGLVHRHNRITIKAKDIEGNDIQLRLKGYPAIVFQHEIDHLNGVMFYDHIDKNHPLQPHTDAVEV

[9] = Plasma clearance in iv/po dosed mouse by LC-MS/MS analysis; format: ADME, organism-based; method in brief: as §1
[10] = target: T2, Peptide deformylase (Staphylococcus aureus) (UniProt P68826); assay: Inhibition of Staphylococcus aureus PDF using formyl-methionine-alanine-serine as substrate assessed as increase in NADH levels at 100 nM by microtiter ELISA
T2 sequence (whole entry): T1 sequence (P68826 whole entry)

[11] = target: T2, Peptide deformylase (Staphylococcus aureus); assay: Inhibition of Staphylococcus aureus PDF using formyl-methionine-alanine-serine as substrate assessed as increase in NADH levels at 30 nM by microtiter ELISA
[12] = Volume of distribution at steady state in iv/po dosed mouse plasma by LC-MS/MS analysis; format: ADME, organism-based; settings: read-out: Vdss; method in brief: as §1
[13] = system: Enterococcus faecium; assay: Antibacterial activity against vancomycin-resistant Enterococcus faecium infected in po dosed immunosuppressed mouse model assessed as inhibition of systemic infection administered bid for 3 days; format: functional; settings: 72 h
Method in brief: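 Immunosuppressed mice (n = 6/group) received a systemic ip infection with a standard vancomycin-resistant E. faecium strain at 1 × 10⁹ CFU per mouse. Dosing was oral, BID, for 3 days. ED50 and 95% CI came from probit analysis of day-7 survival.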

[14] = system: Streptococcus pneumoniae; assay: Antibacterial activity against Penicillin-resistant Streptococcus pneumoniae yonsei 15 infected in po dosed immunosuppressed mouse model assessed as inhibition of pulmonary infection administered bid for 3 days; format: functional; settings: yonsei 15, po, 72 h
Method in brief: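 Lung infection in immunosuppressed mice (n = 6/group) by intranasal inoculation with penicillin-resistant S. pneumoniae Yonsei15 at 1 × 10⁶ CFU per mouse. Treatment was oral, twice daily for 3 days. Day-7 survival was analysed by probit to give ED50 and 95% CI.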

[15] = target: T2, Peptide deformylase (Staphylococcus aureus); assay: Inhibition of Staphylococcus aureus PDF using formyl-methionine-alanine-serine as substrate assessed as increase in NADH levels at 10 nM by microtiter ELISA
[16] = target: T2, Peptide deformylase (Staphylococcus aureus); assay: Inhibition of Staphylococcus aureus PDF using formyl-methionine-alanine-serine as substrate assessed as increase in NADH levels at 3 nM by microtiter ELISA
[17] = system: Staphylococcus aureus; assay: Antibacterial activity against methicillin-resistant Staphylococcus aureus infected in po dosed mouse model assessed as inhibition of systemic infection administered bid for 3 days; format: functional; settings: 72 h
Method in brief: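 Normal mice (n = 6/group) given a systemic ip challenge with a standard MRSA strain at 2 × 10⁸ CFU per mouse. Oral treatment twice daily for 3 days. Survival was scored at day 7, and ED50 with 95% CI was derived by probit analysis.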

[18] = Apparent terminal half life in iv/po dosed mouse plasma by LC-MS/MS analysis; format: ADME, organism-based; settings: read-out: betat1/2(app) (converted); method in brief: as §1
[19] = Tmax in iv/po dosed mouse plasma by LC-MS/MS analysis; format: ADME, organism-based; method in brief: as §1

Structure (SMILES)	MIC [1] [µg/mL]	MIC [2] [µg/mL]	MIC [3] [µg/mL]	MIC [4] [µg/mL]	MIC [5] [µg/mL]	MIC [6] [µg/mL]	also measured
CC(C)(C)[C@H](NC(=O)[C@H](CC1CCCC1)CN(O)C=O)C(=O)N1CCC(N)CC1	> 50	50 (≈ 122 µM)	> 50	> 50	1.6 (≈ 3.9 µM)	> 50	
COC(=O)c1ccc(CNC2CCN(C(=O)[C@@H](NC(=O)[C@H](CC3CCCC3)CN(O)C=O)C(C)(C)C)CC2)cc1		6.3 (≈ 11.3 µM)	12.5 (≈ 22.4 µM)	3.1 (≈ 5.55 µM)	0.8 (≈ 1.43 µM)		
CC(=O)Nc1ccc(CNC2CCN(C(=O)[C@@H](NC(=O)[C@H](CC3CCCC3)CN(O)C=O)C(C)(C)C)CC2)cc1		12.5 (≈ 22.4 µM)	> 50	25 (≈ 44.8 µM)	1.6 (≈ 2.87 µM)		
COc1ccc(CNC2CCN(C(=O)[C@@H](NC(=O)[C@H](CC3CCCC3)CN(O)C=O)C(C)(C)C)CC2)cc1		6.3 (≈ 11.9 µM)	12.5 (≈ 23.6 µM)	1.6 (≈ 3.01 µM)	0.8 (≈ 1.51 µM)		
CC(C)(C)[C@H](NC(=O)[C@H](CC1CCCC1)CN(O)C=O)C(=O)N1CCC(NCc2ccc3c(c2)OCO3)CC1	> 50	3.1 (≈ 5.69 µM)	6.3 (≈ 11.6 µM)	0.8 (≈ 1.47 µM)	1.6 (≈ 2.94 µM)	> 50	
CC(C)(C)[C@H](NC(=O)[C@H](CC1CCCC1)CN(O)C=O)C(=O)N1CCC(NCc2ccc(F)cc2)CC1		3.1 (≈ 5.98 µM)	6.3 (≈ 12.1 µM)	0.4 (≈ 0.771 µM)	0.4 (≈ 0.771 µM)		
CC(C)(C)[C@H](NC(=O)[C@H](CC1CCCC1)CN(O)C=O)C(=O)N1CCC(NCc2cc(F)c(F)cc2F)CC1		0.8 (≈ 1.44 µM)	1.6 (≈ 2.88 µM)	0.8 (≈ 1.44 µM)	0.4 (≈ 0.721 µM)		bioavailability [7]: 95.8%; IC50 [8]: 30 nM; clearance [9]: 19 mL/min/kg; inhibition [10]: 78%; inhibition [11]: 51%; Vd [12]: 1.71 L/kg; ED50 [13]: 13.3 mg/kg; ED50 [14]: 3 mg/kg; inhibition [15]: 20%; inhibition [16]: -3%; ED50 [17]: 16.6 mg/kg; half-life [18]: 63 min; Tmax [19]: 30 min
COc1ccc(CNC2CCN(C(=O)[C@@H](NC(=O)[C@H](CC3CCCC3)CN(O)C=O)C(C)(C)C)CC2)c(OC)c1		6.3 (≈ 11.2 µM)	25 (≈ 44.6 µM)	3.1 (≈ 5.53 µM)	0.8 (≈ 1.43 µM)		
CC(C)(C)[C@H](NC(=O)[C@H](CC1CCCC1)CN(O)C=O)C(=O)N1CCC(NCc2nc3ccccc3[nH]2)CC1	> 50	6.3 (≈ 11.7 µM)	6.3 (≈ 11.7 µM)	12.5 (≈ 23.1 µM)	1.6 (≈ 2.96 µM)	> 50	
CC(C)(C)[C@H](NC(=O)[C@H](CC1CCCC1)CN(O)C=O)C(=O)N1CCC(NCc2ccc[nH]2)CC1	> 50	> 50	> 50	> 50	6.3 (≈ 12.9 µM)	> 50	
CC(C)(C)[C@H](NC(=O)[C@H](CC1CCCC1)CN(O)C=O)C(=O)N1CCC(NCc2ccc(O)cc2)CC1		> 50	> 50	50 (≈ 96.8 µM)	3.1 (≈ 6 µM)		
CC(C)(C)[C@H](NC(=O)[C@H](CC1CCCC1)CN(O)C=O)C(=O)N1CCC(NCc2ccccc2)CC1	> 50	1.6 (≈ 3.2 µM)	3.1 (≈ 6.19 µM)	0.8 (≈ 1.6 µM)	0.8 (≈ 1.6 µM)	> 50	
CC(C)(C)[C@H](NC(=O)[C@H](CC1CCCC1)CN(O)C=O)C(=O)N1CCC(NC(=O)c2ccc(C#N)cc2)CC1							bioavailability [7]: 55.5%; clearance [9]: 44 mL/min/kg; Vd [12]: 2.54 L/kg; half-life [18]: 55.2 min; Tmax [19]: 40.2 min
CC(C)(C)[C@H](NC(=O)[C@H](CC1CCCC1)CN(O)C=O)C(=O)N1CCC(NCc2ccco2)CC1	> 50	25 (≈ 51 µM)	50 (≈ 102 µM)	50 (≈ 102 µM)	1.6 (≈ 3.26 µM)	> 50	
CC(C)(C)[C@H](NC(=O)[C@H](CC1CCCC1)CN(O)C=O)C(=O)N1CCC(Nc2ccc3cn[nH]c3c2)CC1	> 50	6.3 (≈ 12 µM)	12.5 (≈ 23.7 µM)	1.6 (≈ 3.04 µM)	0.4 (≈ 0.759 µM)	> 50	
CC(C)(C)[C@H](NC(=O)[C@H](CC1CCCC1)CN(O)C=O)C(=O)N1CCC(NCc2ccc(O)c(O)c2)CC1		> 50	> 50	> 50	12.5 (≈ 23.5 µM)		
CC(C)(C)[C@H](NC(=O)[C@H](CC1CCCC1)CN(O)C=O)C(=O)N1CCN(Cc2ccc3c(c2)OCO3)CC1							IC50 [8]: 30 nM; inhibition [10]: 72%; inhibition [11]: 34%; inhibition [15]: 1%
CC(C)(C)[C@H](NC(=O)[C@H](CC1CCCC1)CN(O)C=O)C(=O)N1CCC(NCc2ccccn2)CC1	> 50	12.5 (≈ 24.9 µM)	25 (≈ 49.8 µM)	12.5 (≈ 24.9 µM)	1.6 (≈ 3.19 µM)	> 50	
CC(C)(C)[C@H](NC(=O)[C@H](CC1CCCC1)CN(O)C=O)C(=O)N1CCC(Nc2ccccc2)CC1	> 50	3.1 (≈ 6.37 µM)	6.3 (≈ 12.9 µM)	0.8 (≈ 1.64 µM)	0.8 (≈ 1.64 µM)	> 50	
CC(=O)NC[C@H]1CN(c2ccc(N3CCOCC3)c(F)c2)C(=O)O1 [LINEZOLID]	> 50	0.8 (≈ 2.37 µM)	1.6 (≈ 4.74 µM)	1.6 (≈ 4.74 µM)	0.8 (≈ 2.37 µM)	> 50	ED50 [13]: 11.4 mg/kg; ED50 [14]: 1.5 mg/kg; ED50 [17]: 5 mg/kg
CN[C@@H](CC(C)C)C(=O)N[C@H]1C(=O)N[C@@H](CC(N)=O)C(=O)N[C@H]2C(=O)N[C@H]3C(=O)N[C@H](C(=O)N[C@@H](C(=O)O)c4cc(O)cc(O)c4-c4cc3ccc4O)[C@H](O)c3ccc(c(Cl)c3)Oc3cc2cc(c3O[C@H]2O[C@@H](CO)[C@H](O)[C@@H](O)[C@@H]2O[C@@H]2C[C@@](C)(N)[C@@H](O)[C@@H](C)O2)Oc2ccc(cc2Cl)[C@H]1O	> 50	> 50	3.1 (≈ 2.14 µM)	> 50	0.8 (≈ 0.552 µM)	> 50	
CC(C)(C)[C@H](NC(=O)[C@H](CC1CCCC1)CN(O)C=O)C(=O)N1CCC(NCc2ccc3[nH]ccc3c2)CC1	> 50	3.1 (≈ 5.74 µM)	6.3 (≈ 11.7 µM)	6.3 (≈ 11.7 µM)	0.8 (≈ 1.48 µM)	> 50	
Cc1ccc(CNC2CCN(C(=O)[C@@H](NC(=O)[C@H](CC3CCCC3)CN(O)C=O)C(C)(C)C)CC2)cc1		3.1 (≈ 6.02 µM)	6.3 (≈ 12.2 µM)	0.4 (≈ 0.777 µM)	0.4 (≈ 0.777 µM)		
CC(C)(C)[C@H](NC(=O)[C@H](CC1CCCC1)CN(O)C=O)C(=O)N1CCC(Nc2ccc3c(c2)OCO3)CC1	> 50	3.1 (≈ 5.84 µM)	6.3 (≈ 11.9 µM)	1.6 (≈ 3.02 µM)	0.4 (≈ 0.754 µM)	> 50	
CC(C)(C)[C@H](NC(=O)[C@H](CC1CCCC1)CN(O)C=O)C(=O)N1CCC(NCc2ccc(C#N)cc2)CC1		0.8 (≈ 1.52 µM)	3.1 (≈ 5.9 µM)	0.8 (≈ 1.52 µM)	0.4 (≈ 0.761 µM)		bioavailability [7]: 103%; IC50 [8]: 30 nM; clearance [9]: 51.5 mL/min/kg; inhibition [10]: 77%; inhibition [11]: 54%; Vd [12]: 3.49 L/kg; inhibition [15]: 19%; inhibition [16]: -6%; half-life [18]: 21.6 min; Tmax [19]: 30 min

From ChEMBL document CHEMBL3808332, “Identification of novel aminopiperidine derivatives for antibacterial activity against Gram-positive bacteria” (Bioorg Med Chem Lett, 2016)
